# IMP-1 inh: inhibitors of Pseudomonas aeruginosa IMP-1 metallo-beta-lactamase. purified IMP-1, nitrocefin hydrolysis, epi-absorbance fluorescence. 290,000 tested, 0.45% active. inhibition, % at 5.6 µM;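 active means inhibition above the mean plus 3 SD of all compounds in the same screening run, cut at about 4.5% in these data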;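 further: 0% = IMP-1 with DMSO and 100% = DMSO wells lacking enzyme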
#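 Assay system: purified IMP-1; Quantity: IMP-1 0.2 nM before substrate addition; Medium: HEPES buffer pH 7.1 with ZnSO4 and Brij 35; Incubation: 15 min enzyme–compound preincubation, then 25 min nitrocefin reaction, 25 °C; Signal: fluorescence quenching readout, ex 480/em 530 nm; Controls: DMSO with and without IMP-1; Repeats: singlicate testing.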
# bovine MsrA act: activates bovine MsrA enzyme; purified bovine MsrA, absorbance read-out; activation, % at 10.6 µM; 360,000 tested, 0.3% active; AID 602163; in the data active means activation above about 7.5%;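 further: 0% = vehicle and 100% = reference activator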
# MsrA inhibitor: inhibitors of bovine MsrA; purified bovine MsrA, absorbance read-out; inhibition, % at 15.5 µM; 360,000 tested, 0.75% active; in the data active means inhibition above about 4.5%;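 further: 0% = vehicle wells with enzyme and 100% = reference inhibitor wells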
# PKA-R1A act: PKA-R1A complex activation | PKA-R1A dissociation, Cy5-IP20 fluorescence polarization; scaled: DMSO 0%, 113 µM cGMP 100% | P00514+P68181 | activation, % at 11.4 µM | 340,000 tested, 0.083% active;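 active means percent activation above the mean of all tested compounds plus 3 SD, cut at about 19% in these data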;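 further: higher means more PKAc released from R1A so a rise in polarization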
# PKA-R2B act: activates the human PKA-R2B holoenzyme complex. P22694+P31323. PKA-R2B holoenzyme dissociation, Cy5-IP20 fluorescence polarization; R2B truncated from residue 108, S112A mutant; 0% DMSO only, 100% 113 µM cGMP. activation, % at 11.4 µM. 340,000 tested, 0.079% active;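 active means activation above a cutoff set at the mean over all compounds plus 3 SD, cut at about 18% in these data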;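 further: higher means more holoenzyme dissociation and a rise in polarization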
# Target sequence (P31323 whole entry, looked up, other chains not shown, the tested form may be a part): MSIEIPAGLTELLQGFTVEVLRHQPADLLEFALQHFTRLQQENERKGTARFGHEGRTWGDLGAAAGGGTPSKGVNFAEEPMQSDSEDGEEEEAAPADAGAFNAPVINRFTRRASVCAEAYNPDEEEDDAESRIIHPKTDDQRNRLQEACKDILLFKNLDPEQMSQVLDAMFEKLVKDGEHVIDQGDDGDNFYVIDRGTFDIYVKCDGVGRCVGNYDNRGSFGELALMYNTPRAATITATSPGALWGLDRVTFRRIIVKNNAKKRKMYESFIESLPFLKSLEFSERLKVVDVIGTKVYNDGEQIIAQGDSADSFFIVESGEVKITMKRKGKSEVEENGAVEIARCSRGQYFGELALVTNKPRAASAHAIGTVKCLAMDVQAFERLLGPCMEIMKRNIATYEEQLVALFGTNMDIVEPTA
# VIM-2 inh: blocks Pseudomonas aeruginosa VIM-2 metallo-beta-lactamase; purified VIM-2, nitrocefin hydrolysis, epi-absorbance fluorescence; inhibition, % at 5.6 µM; 290,000 tested, 0.89% active;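 active means inhibition above the mean of all tested compounds plus 3 SD, cutoff set per screening run, cut at about 7.5% in these data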;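 further: red hydrolysis product quenches plate fluorescence so inhibitors raise well fluorescence; 0% = enzyme with DMSO and 100% = DMSO without enzyme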
# An asterisk follows results filed as active; · = no result given. Hits are enriched below; roughly 2.1% of the tested compounds scored in any of these assays.
SMILES,IMP-1 inh,bovine MsrA act,MsrA inhibitor,PKA-R1A act,PKA-R2B act,VIM-2 inh
C[C@@H]1CN(c2c(F)c(N)c3c(=O)c(C(=O)O)cn(C4CC4)c3c2F)C[C@H](C)N1,-1.4,·,·,·,·,8.4*
Cc1ccc(NC(=O)/C(=C\c2ccc3c(c2)OCO3)NC(=O)c2ccco2)cc1,-0.9,-6.8,4.5*,-1.9,-3.7,0.2
CCCCNc1cccc2c1S(=O)(=O)N[C@H](C)CO2,·,·,0.1,·,·,·
O=C(CCNC(=O)C1CCN(S(=O)(=O)c2ccccc2)CC1)NCc1ccc(Cl)c(Cl)c1,-2.8,-2.9,0.3,9.7,6.0,-2.1
O=C(/C=C/c1ccc2c(c1)OCO2)Nc1nc(-c2ccccc2)cs1,-0.4,-3.1,4.8*,-4.5,-9.6,-3.6
CN(C)N=Nc1nc2c([nH]1)c(=O)n(C)c(=O)n2C,-4.0,-3.4,2.0,-3.2,-8.9,-2.4
O=C(N/N=C/c1cccc(OC(=O)c2cccc(Br)c2)c1)c1cccnc1,-2.6,0.0,-0.4,9.2,-5.7,-3.5
O=C(CN1C(=O)NC2(CCOc3ccccc32)C1=O)NCCc1ccc(F)cc1 (stereo unspecified),·,-0.5,0.7,3.6,-4.8,·
COCc1[nH]nc2c1C(c1ccc(F)cc1)N(c1ccc(OC)cc1)C2=O (stereo unspecified),·,·,0.0,·,·,·
COc1ccccc1-c1n[nH]c(=S)n1-c1ccccc1,-3.3,-1.1,0.7,-5.3,-10.7,8.9*
C#CCOCCOCCOCCNc1nc(N2CCN(C(=O)[C@H](Cc3ccc(O)cc3)n3cc([C@@H](N)CC(C)C)nn3)CC2)nc(N2CCN(C(=O)[C@H](Cc3ccc(O)cc3)n3cc([C@@H](N)CC(C)C)nn3)CC2)n1,12.9*,·,·,·,·,2.0
Cc1ccc(C)c(N2N=C(C(=O)OCc3nnc(-c4ccccc4Br)o3)CCC2=O)c1,·,-1.5,1.9,-4.2,-1.3,·
CC(=O)Nc1cccc(-c2ccnc3c2CC(C(=O)NCCC(F)(F)F)O3)c1 (stereo unspecified),·,-0.4,0.0,·,·,·
Cc1nc(NCc2cccnc2)c2c3c(sc2n1)CC(C)CC3 (stereo unspecified),-0.9,-1.5,0.6,6.9,-5.6,9.9*
C=C(C(=O)O)C(CCCCCC)C(=O)O (stereo unspecified),13.7*,-0.7,-0.4,-8.0,-13.2,3.6
CCn1cc(CCC(=O)Nc2ccc(Oc3cccnc3)cc2)c2ccccc21,·,·,1.0,·,·,·
Cc1ccccc1Cn1c(C)cc(C)c(C#N)c1=O,4.5*,-4.3,1.7,-1.5,8.9,-1.6
COc1ccc(/C=N/NC(=O)Cn2nnc3ccccc32)cc1OC,-0.8,-1.0,0.4,-4.3,0.1,-1.1
Cn1c(C(=O)N2CCN(C(=O)c3ccco3)CC2)cc2c(=O)n(C)c3ccccc3c21,-2.1,-1.6,0.3,-2.8,5.4,11.3*
CCOC(=O)C1=C(C)NC2=C(C(=O)CCC2)C1c1cccnc1 (stereo unspecified),-7.4,-3.4,2.1,-9.5,-2.9,-2.0
CCOC(=O)C1=C(O)/C(=C/c2ccc(-c3ccccc3C(=O)O)o2)SC1=Nc1ccc(OC)cc1,-4.4,-6.7,1.4,-20.9,-3.3,11.3*
CN(CCCNC(=O)c1cc2c(=O)[nH]c3ccccc3c2n1C)Cc1ccccc1,-0.7,-1.0,-0.6,7.8,6.8,8.1*
CC1CN(c2nc(-c3ccccc3)nc3ccccc23)CC(C)O1 (stereo unspecified),-1.3,-8.3,0.8,-15.4,-8.6,-1.2
COc1cc(/C=N/N2C(=O)CSC2=S)ccc1O,-2.1,-4.5,3.9,-1.3,6.1,-5.3
CCOP(=O)(OCC)C(NC(=O)c1cc([N+](=O)[O-])cc([N+](=O)[O-])c1)C(F)(F)F (stereo unspecified),0.3,-1.3,0.0,-2.7,-4.0,-1.4
SMILES,IMP-1 inh,bovine MsrA act,MsrA inhibitor,PKA-R1A act,PKA-R2B act,VIM-2 inh
COC(=O)c1[nH]c2ccc(Cl)cc2c1NC(=O)CCN1CCN(C2CCCCC2)CC1,8.0*,0.1,0.9,0.3,4.7,-1.5
O=C1c2ccccc2S(=O)(=O)N1CC(O)COc1ccc(Br)cc1 (stereo unspecified),5.3*,-15.8,-0.6,0.6,4.5,-0.2
O=C(COc1ccc2c(-c3ccccc3)cc(=O)oc2c1)NCCCN1CCOCC1,-2.4,-2.1,3.0,-0.7,4.7,-0.6
CSc1ncccc1C(=O)OCC(=O)NC1CCCC1,·,-4.0,-0.1,10.0,-0.4,·
CC1(C(=O)NS(=O)(=O)c2cccs2)CCN1C(=O)c1cccc(F)c1 (stereo unspecified),·,2.3,-0.1,·,·,·
CSc1nc2[nH]c3c(c2c2ncnn12)CCCC3,-1.7,-5.0,3.6,-6.3,-0.8,11.3*
CC(C)n1nccc1NC(=O)Nc1ccccc1,9.1*,4.3,1.4,2.7,-4.7,-0.1
Cc1ccc(C(=O)N2[C@@H]3CN(C)C(=O)[C@@]2(C)[C@H]2C(=O)N(C)C(=O)[C@@H]32)cc1,·,-1.4,-1.5,6.3,0.8,·
CCN(CC)Cc1c(O)c(Cl)cc2c3c(c(=O)oc12)CCCC3,4.4,-3.2,0.9,8.1,-4.7,-0.3
CC(C)CNc1nnnc2c1sc1nc(N3CCOCC3)c3c(c12)CC(C)(C)SC3,-0.3,-2.8,1.2,-11.5,-2.0,1.3
CCC(c1nnc(SCC(=O)Nc2ccc(C(C)=O)cc2)n1C1CCCCC1)N(C)C (stereo unspecified),-2.8,-3.6,-1.1,1.9,-4.4,11.8*
CC1=C(C#N)C(/C=N/OCc2ccc(Cl)cc2)CC(=O)N1 (stereo unspecified),-2.2,-1.3,1.1,-2.4,0.9,8.8*
CCC1=NN2C(=N)/C(=C\c3ccc(OCCOc4ccc(NC(C)=O)cc4)cc3)C(=O)N=C2S1,-3.1,-0.9,1.1,3.9,-6.5,10.1*
CN1C(=O)/C(=C2\SC(=S)N(CCCCCC(=O)O)C2=O)c2ccccc21,0.1,-2.9,-0.6,-14.1,-2.7,-2.2
CCOC(=O)C1(C)CCN1C(=O)COc1ccccc1 (stereo unspecified),·,-1.9,2.0,·,·,·
O=C(Nc1ccccc1N1CCN(C(=O)c2ccccc2)CC1)c1ccc(Br)o1,5.9*,-2.2,0.2,-5.2,-2.2,-2.9
COc1ccc(CC(=O)NNC(=O)c2ccc(NC(C)=O)cc2)cc1,9.6*,-1.9,0.7,-4.3,9.7,-1.4
Cc1cccc(-n2c(-c3ccoc3C)n[nH]c2=S)c1,-1.3,0.2,1.7,-0.5,2.1,9.1*
CCN1CCN(c2ccc(NC(=O)CCc3c(C)nc4c(-c5ccccc5)c(C)nn4c3C)cc2)CC1,4.9*,0.9,-1.2,-9.9,-9.5,1.4
CC(Oc1ccc2c3c(c(=O)oc2c1)CCCC3)C(=O)NCCN1CCOCC1 (stereo unspecified),-0.8,-5.8,2.9,-7.5,6.5,6.9
C=CCc1cccc2cc(C(=O)Nc3ccccc3C(=O)O)c(=O)oc12,-2.1,-2.9,4.9*,·,·,4.7
N#CC1=C2SCN(c3ccccc3)CN2C(=O)CC1c1c(Cl)cccc1Cl (stereo unspecified),-3.7,1.6,1.5,0.3,5.1,46.2*
CCOC(=O)c1sc(-c2ccc(C(F)(F)F)cc2)nc1O,4.9*,-2.0,1.4,14.7,-4.2,-1.1

# Source: PubChem (The Scripps Research Institute Molecular Screening Center)
